Results from publication PMC6510378 (Clinical and Translational Science, 2019).

Tests used:
[1] = MAD study part 1; type: in vivo, human
In short: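 Healthy young Japanese, young non-Japanese and elderly non-Japanese adults got a single oral dose (10, 20 or 50 mg) or placebo on day 1. After a 4-day washout, dosing was once daily on days 5–18. PK-day doses were taken with 240 mL water after a 10-hour fast, with no food for 4 h. Plasma drug was measured by validated HPLC-MS/MS. Values below the limit of quantification were set to zero.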

[2] = MAD study part 2; type: in vivo, human
In short: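 Healthy young non-Japanese adults, open-label oral dosing. 0.7 or 2 mg was given as a single dose on day 1, then after a 6-day washout once daily. 0.4 mg was given once daily on days 1–14. 0.2 mg followed a 3 mg loading dose on day 1, days 2–14. PK doses were given fasted 10 h, with no food for 4 h. Plasma drug was measured by validated HPLC-MS/MS, with below-limit values set to zero. AUClast was reported where AUCinf was not calculable.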

[3] = biological target: T1, 11β‐HSD2 (Homo sapiens, UniProt P80365); test: Urine 11β-HSD2 activity; type: in vivo; conditions: up to 50 mg q.d. for 14 days
T1 sequence (P80365 1-405): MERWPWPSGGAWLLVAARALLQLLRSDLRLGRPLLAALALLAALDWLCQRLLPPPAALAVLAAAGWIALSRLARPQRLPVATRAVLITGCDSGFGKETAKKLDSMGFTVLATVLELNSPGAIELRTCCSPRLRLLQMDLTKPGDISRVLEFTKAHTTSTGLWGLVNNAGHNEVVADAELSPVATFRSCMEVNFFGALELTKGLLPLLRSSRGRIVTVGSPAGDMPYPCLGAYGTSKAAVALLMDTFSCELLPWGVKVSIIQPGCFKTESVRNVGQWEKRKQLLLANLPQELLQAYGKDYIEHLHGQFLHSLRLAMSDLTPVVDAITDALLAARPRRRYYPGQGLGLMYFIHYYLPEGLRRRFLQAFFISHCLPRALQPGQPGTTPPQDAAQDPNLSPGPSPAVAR
In short: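 Renal 11β-HSD2 activity was taken as the urinary cortisol/cortisone ratio. Subjects were healthy young Japanese, young non-Japanese and elderly non-Japanese adults on oral placebo or drug (10, 20 or 50 mg), single dose day 1 then once daily on days 5–18. The ratio was assessed on days 1 and 18.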

[4] = Safety and tolerability, SAD study; type: in vivo, human
In short: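 Safety was assessed from treatment-emergent adverse events: nature, frequency, severity, onset/offset and relatedness to study drug, coded by MedDRA system organ class. Also assessed were haematology, serum chemistry, urinalysis, physical examination with vital signs, and ECGs. CNS scales used were Bond and Lader VAS, ARCI-49 and Profile of Mood States. Data were summarized descriptively.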

[5] = biological target: human 11β‐HSD1; conditions: competitive binding; ref Internal study reports 3662‐PH‐0001 and 3662‐PH‐0001‐0004; cited from earlier work
[6] = system: 11β‐HSD2; conditions: at concentrations < 3,000 nM; ref Internal study reports 3662‐PH‐0001 and 3662‐PH‐0001‐0004; cited from earlier work
[7] = mice, available in vivo pharmacology data; cited from earlier work
[8] = MAD part 1, day 1 single dose 10 mg, young Japanese, n=8
[9] = MAD part 1, day 1 single dose 20 mg, elderly non-Japanese, n=9
[10] = MAD part 1, day 1 single dose 20 mg, young Japanese, n=8
[11] = MAD part 1, day 1 single dose 20 mg, young non-Japanese, n=8
[12] = MAD part 1, day 1 single dose 50 mg, young Japanese, n=8
[13] = MAD part 1, day 1 single dose 50 mg, young non-Japanese, n=8
[14] = MAD part 1, day 18 multiple dose q.d. 14 days 10 mg, young Japanese, n=8
[15] = MAD part 1, day 18 multiple dose q.d. 14 days 20 mg, elderly non-Japanese, n=9
[16] = MAD part 1, day 18 multiple dose q.d. 14 days 20 mg, young Japanese, n=8
[17] = MAD part 1, day 18 multiple dose q.d. 14 days 20 mg, young non-Japanese, n=8
[18] = MAD part 1, day 18 multiple dose q.d. 14 days 50 mg, young Japanese, n=8
[19] = MAD part 1, day 18 multiple dose q.d. 14 days 50 mg, young non-Japanese, n=7
[20] = MAD part 2, day 1 single dose 0.7 mg, young non-Japanese, n=6
[21] = MAD part 2, day 1 single dose 2 mg, young non-Japanese, n=2
[22] = MAD part 2, last day of q.d. 14 days 0.4 mg, young non-Japanese, n=2
[23] = MAD part 2, last day of q.d. 14 days 0.4 mg, young non-Japanese, n=4
[24] = MAD part 2, last day of q.d. 14 days 0.7 mg, young non-Japanese, n=1
[25] = MAD part 2, last day of q.d. 14 days 0.7 mg, young non-Japanese, n=6
[26] = MAD part 2, last day of q.d. 14 days 2 mg, young non-Japanese, n=4
[27] = MAD part 2, last day of q.d. 14 days 2 mg, young non-Japanese, n=5

Cn1c(-c2ccc(C(N)=O)cc2F)nnc1C(C)(C)Oc1c(F)cc(Cl)cc1F [ASP3662]
CL/F, Mean (SD) [1, 8]: 9.254 (4.086) L/hour | CL/F, Median [1, 8]: 7.651 L/h | CL/F, Min–max [1, 8]: 5.05 to 15.3 L/h | CL/F, Mean (SD) [1, 9]: 6.99 (2.152) L/hour | CL/F, Median [1, 9]: 6.567 L/h | CL/F, Min–max [1, 9]: 3.8 to 10.4 L/h | CL/F, Mean (SD) [1, 10]: 9.993 (2.926) L/hour | CL/F, Median [1, 10]: 9.182 L/h | CL/F, Min–max [1, 10]: 6.03 to 15.0 L/h | CL/F, Mean (SD) [1, 11]: 7.412 (2.61) L/hour | CL/F, Median [1, 11]: 7.279 L/h | CL/F, Min–max [1, 11]: 4.33 to 11.7 L/h | CL/F, Mean (SD) [1, 12]: 6.758 (1.787) L/hour | CL/F, Median [1, 12]: 6.240 L/h | CL/F, Min–max [1, 12]: 4.30 to 9.40 L/h | CL/F, Mean (SD) [1, 13]: 7.005 (2.789) L/hour | CL/F, Median [1, 13]: 7.259 L/h | CL/F, Min–max [1, 13]: 2.53 to 10.1 L/h | CL/F, Mean (SD) [1, 14]: 6.07 (2.591) L/hour | CL/F, Median [1, 14]: 5.708 L/h | CL/F, Min–max [1, 14]: 3.02 to 9.87 L/h | Ctrough, Mean (SD) [1, 14]: 37.65 (30.42) ng/mL | Ctrough, Median [1, 14]: 24.76 ng/mL | Ctrough, Min–max [1, 14]: 13.5 to 84.0 ng/mL | CL/F, Mean (SD) [1, 15]: 5.675 (1.649) L/hour | CL/F, Median [1, 15]: 5.675 L/h | CL/F, Min–max [1, 15]: 2.81 to 8.51 L/h | Ctrough, Mean (SD) [1, 15]: 63.58 (49.38) ng/mL | Ctrough, Median [1, 15]: 52.25 ng/mL | Ctrough, Min–max [1, 15]: 26.1 to 184 ng/mL | CL/F, Mean (SD) [1, 16]: 8.322 (2.562) L/hour | CL/F, Median [1, 16]: 8.117 L/h | CL/F, Min–max [1, 16]: 4.47 to 13.5 L/h | Ctrough, Mean (SD) [1, 16]: 34.01 (24.86) ng/mL | Ctrough, Median [1, 16]: 26.35 ng/mL | Ctrough, Min–max [1, 16]: 13.7 to 92.1 ng/mL | CL/F, Mean (SD) [1, 17]: 6.487 (2.372) L/hour | CL/F, Median [1, 17]: 6.473 L/h | CL/F, Min–max [1, 17]: 3.64 to 10.3 L/h | Ctrough, Mean (SD) [1, 17]: 58.68 (40.91) ng/mL | Ctrough, Median [1, 17]: 42.71 ng/mL | Ctrough, Min–max [1, 17]: 19.9 to 132 ng/mL | CL/F, Mean (SD) [1, 18]: 10.46 (12.75) L/hour | CL/F, Median [1, 18]: 6.58 L/h | CL/F, Min–max [1, 18]: 3.80 to 41.8 L/h | Ctrough, Mean (SD) [1, 18]: 115.3 (59.73) ng/mL | Ctrough, Median [1, 18]: 103.3 ng/mL | Ctrough, Min–max [1, 18]: 21.0 to 223 ng/mL | CL/F, Mean (SD) [1, 19]: 5.507 (2.275) L/hour | CL/F, Median [1, 19]: 5.607 L/h | CL/F, Min–max [1, 19]: 1.86 to 8.76 L/h | Ctrough, Mean (SD) [1, 19]: 261.3 (267.1) ng/mL | Ctrough, Median [1, 19]: 175.2 ng/mL | Ctrough, Min–max [1, 19]: 60.4 to 841 ng/mL | steady state after 14 days of q.d. dosing ([2]; 0.2 and 0.4 mg, despite 3‐mg loading dose in 0.2‐mg group): not fully reached | AUCinf (AUClast values presented, footnote a), Mean (SD) [2, 20]: 0.2437 (0.4421) ng·hour/mL | AUCinf (AUClast values presented, footnote a), Median [2, 20]: 0.01242 ng·h/mL | AUCinf (AUClast values presented, footnote a), Min–max [2, 20]: 0 to 1.11 ng·h/mL | CL/F, Mean (SD) [2, 21]: 42.21 (6.917) L/hour | CL/F, Median [2, 21]: 42.21 L/h | CL/F, Min–max [2, 21]: 37.3 to 47.1 L/h | VzF, Mean (SD) [2, 21]: 5,472 (1,378) L | VzF, Median [2, 21]: 5,472 L | VzF, Mean (SD) [2, 22]: 2,516 (45.89) L | VzF, Median [2, 22]: 2,516 L | VzF, Min–max [2, 22]: 2,484–2,549 L | CL/F, Mean (SD) [2, 23]: 10.83 (0.7639) L/hour | CL/F, Median [2, 23]: 10.83 L/h | CL/F, Min–max [2, 23]: 9.90 to 11.8 L/h | Ctrough, Mean (SD) [2, 23]: 1.072 (0.1719) ng/mL | Ctrough, Median [2, 23]: 1.053 ng/mL | Ctrough, Min–max [2, 23]: 0.918 to 1.26 ng/mL | VzF, Mean (SD) [2, 24]: 3,677 (NC) L | VzF, Median [2, 24]: 3,677 L | VzF, Min–max [2, 24]: 3,677–3,677 L | CL/F, Mean (SD) [2, 25]: 11.44 (2.349) L/hour | CL/F, Median [2, 25]: 11.34 L/h | CL/F, Min–max [2, 25]: 7.45 to 14.2 L/h | Ctrough, Mean (SD) [2, 25]: 1.389 (0.3190) ng/mL | Ctrough, Median [2, 25]: 1.234 ng/mL | Ctrough, Min–max [2, 25]: 1.10 to 1.83 ng/mL | VzF, Mean (SD) [2, 26]: 1,231 (547.6) L | VzF, Median [2, 26]: 1,165 L | VzF, Min–max [2, 26]: 715–1,880 L | CL/F, Mean (SD) [2, 27]: 9.41 (1.208) L/hour | CL/F, Median [2, 27]: 9.139 L/h | CL/F, Min–max [2, 27]: 8.23 to 11.4 L/h | Ctrough, Mean (SD) [2, 27]: 3.493 (1.166) ng/mL | Ctrough, Median [2, 27]: 3.437 ng/mL | Ctrough, Min–max [2, 27]: 1.80 to 5.03 ng/mL | change in urinary cortisol to cortisone ratio relative to PBO [3]: no noteworthy changes | clinically relevant finding (vital signs) ([4]; after a single dose of 6 mg): clinically significant orthostatic hypotension | overall safety and tolerability ([4]; single oral doses up to 60 mg): safe and well tolerated | Ki [5]: 5.3 nM | inhibition of 11β‐HSD2 [6]: no inhibition | minimal pharmacological active oral dose [7]: 0.03 mg/kg
